# Results as given in PubChem BioAssay.
# Active and inactive are the calls of the source.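 Rule for the calls, unless noted: active = inhibition at or above 50% at 10 µM; inactive = inhibition below 50%.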
# Tests used:
# [1] = inhibitors of TNFa-induced NFkB p65 translocation, primary screen, imaging, HUVEC, MLSMR starter and 10KST1 sets (AID 438;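 active = inhibition above 20% together with a positive visual image hit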;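 note: compound added about 3h40 before a 20 min TNFalpha stimulation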;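 for inhibition: signal is the nuclear over cytoplasmic p65 intensity ratio per well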); conditions: HUVEC TNFa-induced p65 nuclear translocation; cell count: measured here: nuclei count (cytotoxicity indicator), at 2.08 µM; inhibition: at 2 µM, stronger effect = higher value, 0% TNFa-plus-vehicle, 100% no-TNFa wells
# [2] = reduction of polyQ htt aggregates in cells – imaging, exon1htt(103Q)mCFP cells, high-content imaging, primary screen (AID 483;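 active = visual image review flags a hit and inhibition of aggregation exceeds 20%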;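 note: compound exposure lasted 3 days before fixation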;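 for nuclei count: percent of the per-plate median nuclei count of sample wells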); conditions: exon1htt(103Q)mCFP cell line, aggregate imaging, at 2 µM; inhibition of aggregation: stronger effect = higher value; nuclei count: measured here: cell count, toxicity
# [3] = endothelial E-selectin expression blockers – imaging, HUVEC, immunofluorescence, MLSMR starter and 10KST1 sets, primary screen (AID 487;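 active = visually confirmed hit in the image check and inhibition above 20%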;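 for inhibition: signal is fraction of cell area covered by stained E-selectin grains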;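 for nuclei count: 100% = median nuclei count of all wells on the same plate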); conditions: HUVEC TNFalpha-induced E-selectin immunofluorescence imaging, at 2 µM; inhibition: stronger effect = higher value; nuclei count: measured here: cell number, toxicity
# [4] = biological target: Voltage-gated potassium channel subunit beta-2 (Rattus norvegicus) (UniProt P62483); assay: inhibitors of rat Kvbeta2 reductase activity – biochemical, NADPH fluorescence, primary screen (AID 622;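 active = fluorescence slope higher than the sample average by over 3 SD, cut at about -0.22 in these data, passing the limit was not always enough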;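 note: slope of raw intensity against log time taken from 70 to 1610 s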); conditions: recombinant KvBeta, 4-cyanobenzaldehyde reduction, at 10 µM, stronger effect = higher value
# Voltage-gated potassium channel subunit beta-2 (Rattus norvegicus), sequence (P62483 whole entry, looked up): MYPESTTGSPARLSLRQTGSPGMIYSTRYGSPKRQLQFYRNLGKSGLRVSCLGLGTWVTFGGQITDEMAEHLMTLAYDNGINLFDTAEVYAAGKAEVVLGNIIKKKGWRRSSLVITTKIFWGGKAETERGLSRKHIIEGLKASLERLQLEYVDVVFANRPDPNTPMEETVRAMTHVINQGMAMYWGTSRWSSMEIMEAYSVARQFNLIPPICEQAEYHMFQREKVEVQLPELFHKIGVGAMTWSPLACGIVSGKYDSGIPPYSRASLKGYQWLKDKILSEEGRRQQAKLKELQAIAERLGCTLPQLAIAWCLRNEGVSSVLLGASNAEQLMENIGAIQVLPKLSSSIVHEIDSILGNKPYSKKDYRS
# [5] = biological target: Voltage-gated potassium channel subunit beta-2 (Rattus norvegicus) (UniProt P62483); assay: enhancers of rat Kvbeta2 NADPH turnover – biochemical, NADPH fluorescence, primary screen (AID 623;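 active = NADPH fluorescence slope more negative than the mean of all samples by about 3 SD, 99.7% confidence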;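 note: fluorescence intensity change per second fitted from 20 to 320 s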); conditions: Recombinant KvBeta, NADPH fluorescence decrease slope, 10 min; at 10 µM; stronger effect = lower value
# [6] = biological target: Muscarinic acetylcholine receptor M4 (Homo sapiens) (UniProt P08173); assay: M4-linked GIRK flux change, two-sided – cell-based, HEK293 M4/GIRK, thallium flux, BTC-AM, M4 allosteric agonist project, primary screen (AID 625;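 active = fluorescence slope after compound addition differing from the mean of all tested samples at 99.7% confidence, mostly higher but some lower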;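 note: thallium influx through GIRK channels coupled to M4 in HEK293 cells with BTC-AM dye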); conditions: at 10 µM, actives lie on both sides
# Muscarinic acetylcholine receptor M4 (Homo sapiens), sequence (P08173 whole entry, looked up): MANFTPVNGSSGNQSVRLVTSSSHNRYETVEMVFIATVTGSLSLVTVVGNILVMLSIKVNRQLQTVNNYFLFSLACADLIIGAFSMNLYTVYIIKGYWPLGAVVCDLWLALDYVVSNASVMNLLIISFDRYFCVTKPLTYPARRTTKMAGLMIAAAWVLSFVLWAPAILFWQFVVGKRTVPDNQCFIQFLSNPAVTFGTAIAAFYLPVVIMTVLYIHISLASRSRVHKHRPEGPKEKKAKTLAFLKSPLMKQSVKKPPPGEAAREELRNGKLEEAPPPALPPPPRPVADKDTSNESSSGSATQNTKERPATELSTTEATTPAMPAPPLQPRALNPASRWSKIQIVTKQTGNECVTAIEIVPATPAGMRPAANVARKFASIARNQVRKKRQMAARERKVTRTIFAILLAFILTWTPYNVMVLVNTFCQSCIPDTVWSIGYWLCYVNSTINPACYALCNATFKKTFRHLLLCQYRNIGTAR
# Method in brief: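 System: HEK293 cells with M4 receptor and GIRK channels | Incubation: Cells overnight at 37 °C, BTC-AM loading 1 h, reads 2 min total | Technique: Kinetic BTC-AM fluorescence sampled at 1 Hz, 10 s pre-addition baseline | Measure: Post-addition slope, 15–24 s, of baseline-normalized fluorescence | Control set: Carbachol positive, DMSO negative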
# [7] = blockers of RIG-like receptor reporter activation – cell-based, Sendai virus stimulus, luciferase, 10K MLSCN set, TLR/RLR signaling modifier project, primary screen (AID 602276); conditions: HEK293 RL24 IRF3 luciferase reporter, at 10 µM, stronger effect = higher value;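 note: firefly luciferase from ISG56 promoter only with Renilla not read in this screen; 0% = Sendai virus plus DMSO and 100% = medium plus DMSO without virus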
# [8] = TLR3 IRF3 reporter activation blockers – cell-based, poly I:C stimulus, luciferase, 10K MLSCN set, primary screen (AID 602277;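 active = inhibition of the reporter signal at or above 50%; inactive = inhibition below 50%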); conditions: HEK293-TLR3 RL24 IRF3 luciferase reporter, at 10 µM, stronger effect = higher value
SMILES,cell count [1],inhibition [1],inhibition of aggregation [2],nuclei count [2] [%],inhibition [3],nuclei count [3] [%],fluorescence slope [4],NADPH fluorescence slope [5],fluorescence slope [6],inhibition [7],inhibition [8]
COc1ccccc1C(=O)Nc1ccc(N2CCN(S(C)(=O)=O)CC2)cc1,320,-6.8% (inactive),7% (inactive),127,18.3% (inactive),116,-0.242 (inactive),-2.5e-06 (inactive),0.00706 (inactive),-8.58% (inactive),-50.2% (inactive)
C=C(C)CSc1nnc2[nH]c(=O)cc(N)n12,371,0% (inactive),31.5% (inactive),54.8,-70.9% (inactive),116,-0.458 (inactive),-6e-05 (inactive),0.00517 (inactive),15.7% (inactive),14.4% (inactive)
CS(=O)(=O)N(CC(=O)N1CCCCCC1)c1ccccc1,324,-0.2% (inactive),1.9% (inactive),82.8,-11.6% (inactive),106,-0.452 (inactive),-3.4e-05 (inactive),0.00505 (inactive),11.4% (inactive),8.59% (inactive)
CCSCCC(NC1=CC(=O)CC(C)(C)C1)C(=O)O (stereo not drawn),353,9.3% (inactive),13.5% (inactive),98,-77.8% (inactive),94.9,-0.566 (inactive),-6.6e-05 (inactive),0.00496 (inactive),-16.8% (inactive),98.7% (active)
COc1cc2c(cc1OC)CN(C(=O)COc1ccc(C#N)cc1)CC2,283,-7.5% (inactive),4.5% (inactive),91.8,4.1% (inactive),90.3,-0.574 (inactive),-4.9e-05 (inactive),0.00682 (inactive),6.14% (inactive),4.87% (inactive)
CC(C)CNC(=O)c1ccccc1NC(=O)CN(c1ccc2c(c1)OCCO2)S(C)(=O)=O,330,6% (inactive),-12.9% (inactive),97.5,-0.7% (inactive),105,-0.574 (inactive),2.6e-05 (inactive),0.00389 (inactive),0.301% (inactive),0.167% (inactive)
CN(C)S(=O)(=O)c1ccc(S(=O)(=O)Nc2ccc3c(c2)oc2ccccc23)cc1,414,-7.9% (inactive),-3.8% (inactive),107,4.6% (inactive),92,-0.54 (inactive),-5.2e-05 (inactive),0.00569 (inactive),-8.93% (inactive),-1.94% (inactive)
COc1nc(OC)nc(N2CCC(C(=O)NC3CCCCCC3)CC2)n1,462,7.8% (inactive),6.7% (inactive),87.3,-6% (inactive),110,-0.469 (inactive),6.4e-05 (inactive),0.00646 (inactive),-10% (inactive),-8.66% (inactive)
